5HT1a ag: 5-HT1a (human) receptor agonism | CHO 5-HT1a Ga15 NFAT-bla reporter, FRET ratio; 0% basal, 100% maximal reference agonist | activation, % at 10 µM | actives 0.56% (n = 65,000) | AID 567;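 active = activation above the screen-wide mean activation plus 3 SD, cut at about 19% in these data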
HTR1E antagonist: antagonists of human 5-HT1E serotonin receptor; P28566; CHO 5-HT1E Ga15 NFAT-bla reporter, FRET, antagonist; inhibition, % at 6 µM; actives 0.99% (n = 65,000);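 active = inhibition above a set limit, the mean inhibition across every tested compound plus 3 SD, cut at about 29% in these data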;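 also: signal is the 460 over 535 nm emission ratio of beta-lactamase substrate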
HTR1E agonist: activates the human 5-HT1E serotonin receptor; CHO 5-HT1E Ga15 NFAT-bla reporter, FRET; 0% DMSO wells, 100% control agonist wells; activation, % at 6 µM; actives 0.69% (n = 65,000);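 active = activation above a set limit, the screen-wide mean activation plus 3 SD, cut at about 8.5% in these data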
S1P3 ag: activates the human S1P3 receptor. actives 0.1% (n = 60,000). Q99500. activation, % at 4.5 µM. S1P3 NFAT-BLA reporter cells, agonism, FRET ratio; relative to 1 µM S1P, basal subtracted;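 active = activation above the screen-wide mean plus 3 SD, cut at about 4.5% in these data, passing the limit was not always enough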
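material = human S1P3 NFAT-BLA reporter CHO cells | schedule = 4 h compound at 37 °C, 2 h substrate at RT | measured by = fluorescent BLA substrate, ex 405 nm, em 460/535 nm ratio | controls = 1 µM S1P reference | replication = primary once, confirmation triplicate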
5-HT1A blocker: 5-HT1a (human) receptor antagonism | P08908 | CHO 5-HT1a Ga15 NFAT-bla reporter, antagonist mode | inhibition, % at 10 µM | actives 0.68% (n = 62,000) | AID 612;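 active = inhibition above the mean of all tested compounds plus 3 SD, cut at about 43% in these data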;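 also: receptor stimulated by 5-CT agonist at 100 nM near EC80; beta-lactamase reporter measured by ratiometric fluorescence of a cleavable substrate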
S1P1 ag-PAM: agonists and agonism potentiators of human S1P1 receptor; P21453; S1P1 CRE-bla cells, forskolin, beta-lactamase FRET, potentiator mode; S1P1 agonist co-added at EC20, 2 nM; 100% = saturating reference agonist, 0% = basal; activation, % at 9.5 µM; actives 0.57% (n = 56,000);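 active = activation above a cutoff set at the mean activation of all tested compounds plus 3 SD, cut at about 54% in these data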;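 also: forskolin at 4 µM as EC80 and the EC20 agonist is SEW2871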
Target sequence (P21453 whole entry, looked up): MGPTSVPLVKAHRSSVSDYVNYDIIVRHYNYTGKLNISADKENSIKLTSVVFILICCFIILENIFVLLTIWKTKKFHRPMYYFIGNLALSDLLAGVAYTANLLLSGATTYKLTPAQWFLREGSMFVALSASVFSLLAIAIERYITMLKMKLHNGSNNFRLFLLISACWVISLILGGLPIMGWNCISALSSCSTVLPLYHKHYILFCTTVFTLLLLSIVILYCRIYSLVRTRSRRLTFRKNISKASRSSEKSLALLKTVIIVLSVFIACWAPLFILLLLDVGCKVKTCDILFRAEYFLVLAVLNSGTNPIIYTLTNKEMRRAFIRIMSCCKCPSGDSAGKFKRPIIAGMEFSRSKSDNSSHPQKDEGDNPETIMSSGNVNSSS
Hits are given with their value; - = inactive; . = no result given. Sampled rows, rich in hits. Any-hit rate of the full collection: about 3%.

SMILES | 5HT1a ag | HTR1E antagonist | HTR1E agonist | S1P3 ag | 5-HT1A blocker | S1P1 ag-PAM
Cc1nnc2n1N=CC=C(c1ccccc1)S2 | - | 30 | - | - | - | -
O=C(Nc1ncnc2c1CCC2)C12CC3CC(CC(C3)C1)C2 | 40 | - | - | - | - | -
Cc1ccc(N2C(=O)CC(N3CCN(C4CCc5ccccc5C4)CC3)C2=O)cc1 (stereo not given) | 20 | - | - | - | - | -
CS(=O)(=O)c1nc(-c2ccco2)cc(C(F)(F)F)n1 | - | 100 | - | . | 103 | .
COc1ccc(CN2CCN(c3ncccn3)CC2)c(OC)c1 | - | - | - | - | - | -
O=C(Oc1ccc2ccccc2c1)c1ccco1 | - | - | - | - | - | -
Cc1onc(-c2ccccc2)c1C(=O)Nc1cc(C(F)(F)F)ccc1N1CCOCC1 | - | 41 | - | - | - | -
COc1ccccc1N1CCN(CC(O)COc2cccc3ccccc23)CC1 (stereo not given) | - | - | - | - | . | -
CCCNC(=O)Nc1cc(C)on1 | 257 | - | - | - | - | -
CCCCn1c(=O)[nH]c(=O)c2c1nc(-c1ccncc1)n2CCOC | 270 | - | - | - | - | -
C=CCn1c(=N)c(C(=O)NCCCOC)cc2c(=O)n3ccccc3nc21 | 20 | - | - | - | - | -
COc1cc2c(cc1OC)CN(Cc1cccs1)CC2 | - | - | 13 | - | - | -
CCC(Oc1ccccc1)C(=O)N1CC(C)CC(C)C1 (stereo not given) | - | - | - | - | - | -
COC(=O)c1ccc(CSc2nnc(SCc3ccc(C(=O)OC)o3)s2)o1 | - | - | - | - | - | -
Cc1noc(C)c1CSc1nc2ccccc2c(=O)n1-c1ccc(F)cc1F | - | - | - | - | 46 | -
C=CCn1c(=O)c2ccccc2n2c(SC(C)C(=O)Nc3nc(-c4ccccc4)cs3)nnc12 (stereo not given) | - | 38.3 | - | - | - | -
CC1c2[nH]c3ccccc3c2CCN1C(=O)Nc1ccccc1 (stereo not given) | - | - | - | - | - | -
COC(=O)/C=C/S(=O)(=O)c1ccc(NC(C)=O)cc1 | - | 66.7 | - | - | 81.6 | -
CCC(C)(C(=O)NC1CCCC1)N(Cc1ccco1)C(=O)c1ccccn1 (stereo not given) | - | - | - | - | - | -
COc1ccccc1N1CCN(C(=O)c2ccc(S(=O)(=O)N3CCCCCC3)cc2)CC1 | - | - | - | - | - | -
Cc1ccc(C)c(Cn2c(CN(C)Cc3ccccc3)nc3c2c(=O)n(C)c(=O)n3C)c1 | - | - | - | - | - | -
COC(=O)C1=CN(CCCN2CCCC2=O)C=C(C(=O)OC)C1c1ccccc1C(F)(F)F | 25 | - | - | - | - | -
CC(C)c1ccc2oc(-c3ccc(N)cc3)nc2c1 | - | - | - | - | - | 54
CCOC(=O)CSc1nc2ccc(N3CCOCC3)cc2c(=O)n1Cc1ccc2c(c1)OCO2 | - | - | - | . | - | .
c1ccc(Cn2nnc3c(N4CCc5ccccc5C4)ncnc32)cc1 | 95.5 | - | - | - | - | -
SMILES | 5HT1a ag | HTR1E antagonist | HTR1E agonist | S1P3 ag | 5-HT1A blocker | S1P1 ag-PAM
Cc1ccc(S(=O)(=O)N2CCCSCC2)cc1 | 49 | - | - | - | - | -
O=C(C1CCCN(S(=O)(=O)c2ccc(Br)s2)C1)N1CCCCCC1 (stereo not given) | 36.6 | - | - | . | - | .
CCOC(=O)N1CC=C2C(C#N)=C(N)C(C#N)(C#N)[C@H](c3ccc(OCC)c(OCC)c3)[C@H]2C1 | - | - | - | - | - | -
Cc1ccc(OCCn2c(NC(=O)c3ccco3)nc3ccccc32)cc1 | - | - | - | - | - | -
C=CCc1ccccc1OCC(O)CN(C(C)C)C(C)C (stereo not given) | - | - | 19 | - | - | -
Cc1ccc(-n2c(CSc3nc(C)cc(C)n3)nnc2SCC(=O)N2CCCC2)cc1 | - | - | - | - | - | -
Cc1nc2sc(-c3ccccc3)cc2c(=O)n1-n1cccc1 | - | - | - | - | - | 60
COc1cc2c(cc1OC)-c1cc(N3CCCCCC3)nc(=O)n1CC2 | - | 41 | - | - | - | -
CCOC(=O)c1sc(N)c(C#N)c1COC(=O)CNC(=O)c1ccccc1 | - | - | - | - | - | -
CCOC(=O)/C=C/S(=O)(=O)c1ccc(NC(C)=O)cc1 | - | 89 | - | - | 98 | 152
O=S(=O)(Nc1ccc2c(c1)OCCO2)c1ccc2oc3ccccc3c2c1 | - | - | - | - | - | 72
Cn1c(-c2c(N)n(C3CCCC3)c3nc4ccccc4nc23)nc2ccccc21 | - | 77 | - | - | 77 | 71
CCOC(=O)C1=C(CSc2n[nH]c(N)n2)NC(=O)NC1C (stereo not given) | - | - | - | - | - | -
CSc1nc2ccccc2n1CC(=O)Nc1ccccc1 | - | - | - | - | - | -
COc1ccc([C@@H]2Sc3ccccc3N(CCN(C)C)C(=O)[C@@H]2OC(C)=O)cc1 | - | - | - | - | . | -
CCOc1ccc(NC(=O)COC(=O)c2cccnc2)cc1 | - | - | - | - | - | -
Nc1c(C(=O)OCC2CCCO2)c2nc3ccccc3nc2n1C1CCCC1 (stereo not given) | - | - | - | - | - | -
CCOC(=O)c1cc2c(=O)n3ccccc3nc2n(CCCOC)c1=NC(C)=O | 23 | - | - | . | - | .
O=C(CSc1nnc(-c2c[nH]c3ccccc23)o1)N(Cc1ccccc1)c1ccc(F)cc1 | - | - | - | - | - | 107
CCOC(=O)c1ccc(NC(=O)COC)cc1 | - | - | - | - | - | .
Cc1cccc(-n2ncc(C#N)c2N)c1 | - | - | - | - | - | -
COC(=O)[C@H](CCSC)NC(=O)NCc1ccc(S(N)(=O)=O)cc1 | - | - | - | - | - | -
Cc1cc(C)n(-c2nc(NC(C)C)nc(NC(C)C)n2)n1 | - | 30 | - | - | - | -
COC(=O)C(NC(=O)c1ccco1)(Nc1ccc(Br)cn1)C(F)(F)F (stereo not given) | - | - | - | - | . | -
CC(C)OC(=O)CSc1nc(N)c(C#N)c(-c2cccs2)c1C#N | - | 44 | - | - | - | -
CCOC(=O)c1c(-c2ccc(C)o2)csc1NC(=O)CSc1nnnn1-c1ccccc1 | - | - | - | - | - | -
c1ccc2c(c1)CCN(c1ncnc3nc[nH]c13)C2 | - | - | - | - | - | -
CC(C)C(C(=O)N1CCOCC1)N1C(=O)c2ccccc2C1=O (stereo not given) | - | - | - | - | - | -
CCCCC1CC1C(=O)Nc1ccc(OC)c(OC)c1 (stereo not given) | - | - | - | - | . | -

High-throughput results from PubChem BioAssay.
